{"data": "Experimental data gathered from unrelated publications", "cell line": "HCT-116", "read-out": "cell growth or viability", "note": "Protocols differ between the studies behind these lines."}
{"Compound": "COc1ccc(-c2cc(-c3ccc(OC)cc3)c3c(=O)n(C)c(=O)n(C)c3n2)cc1", "assay": "MTT", "setting": "48 h", "IC50 [nM]": 11600}
{"Compound": "COc1nc(NCc2cn(-c3ccc(C(N)=O)cc3)nn2)nc(OC)n1", "assay": "MTT", "setting": "72 h", "IC50 [nM]": 79.7}
{"Compound": "Cc1nc(NC(=O)N2CCC[C@H]2C(N)=O)sc1-c1ccnc(C(C)(C)C(F)(F)F)c1", "assay": "MTT", "IC50 [nM]": 4340}
{"Compound": "Cc1nc2ccc(CN(C)c3ccc(C(=O)N[C@@H](CCC(=O)O)C(=O)O)s3)cc2c(=O)[nH]1", "assay": "MTT", "setting": "48 h", "IC50 [nM]": 1070}
{"Compound": "COc1nc(NCc2cn(-c3ccc(NC(=O)c4ccc(C(F)(F)F)cc4)cc3)nn2)nc(OC)n1", "assay": "MTT", "setting": "72 h", "IC50 [nM]": 39.9}
{"Compound": "Cc1nc(Nc2ccc3c(c2)/C(=C/c2ccccc2)C(=O)N3C)c2ccccc2n1", "assay": "MTT", "IC50 [nM]": 21400}
{"Compound": "C=C(F)C(=O)N1CCN(c2nc(OC[C@@H]3CCCN3C)nc3c2CCN(c2cccc4cccc(Cl)c24)C3)C[C@@H]1CC#N", "assay": "ATP luminescence", "setting": "3D culture", "IC50 [nM]": "> 1000"}
{"Compound": "Cc1ccc(-c2cc(-c3ccc(Cl)cc3)c3c(=O)[nH]c(=O)[nH]c3n2)cc1", "assay": "MTT", "setting": "48 h", "IC50 [nM]": 5440}
{"Compound": "COc1nc(NCc2cn(-c3ccc(NC(=O)c4ccc(Br)cc4)cc3)nn2)nc(OC)n1", "assay": "MTT", "setting": "72 h", "IC50 [nM]": 56.6}
{"Compound": "Cc1nc(N(Cc2ccccc2)c2ccc3c(c2)/C(=C/c2ccccc2)C(=O)N3Cc2ccccc2)c2ccccc2n1 (mixture of isomers)", "assay": "MTT", "IC50 [nM]": 980}
